Test results from ChEMBL document CHEMBL4513216, “Probing the Open Global Health Chemical Diversity Library for Multistage-Active Starting Points for Next-Generation Antimalarials” (ACS Infect Dis, 2020).

assay: Toxicity liver stage against HepG2, at 10uM; format: cell-based; design: test concentration 10 uM, cell line HepG2-A16-CD81EGFP; settings: human, HepG2-A16-CD81EGFP cells; read-out: INHIBITION
Procedure, shortened: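 Uninfected HepG2-A16-CD81EGFP cells, 3 × 10^3 per well, 1536-well, plated on prespotted compound at 10 μM final, parasite-free screening media added to match infected plates; puromycin 10 μM positive, DMSO 0.5% negative; run in parallel with 48 h PbLuc assay at 37 °C, 5% CO2; viability by CellTiter-Glo luminescence, normalized to controls.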

| Structure (SMILES) | cytotoxicity at 10 µM [%] |
| --- | --- |
| CC(C)N(Cc1ccccn1)C(=O)CCC(=O)c1ccc(F)cc1F | -0.535 |
| CCOCc1cccc(S(=O)(=O)Nc2ccn(CC)n2)c1 | 4.84 |
| CCn1cnnc1CNC(=O)c1cc(Cl)ccc1OC | 5.87 |
| CC1(C)CN(C(=O)c2ncc(F)cc2F)CCC1(O)CN1CCOCC1 (stereo unspecified) | -8.37 |
| Cc1ocnc1C(=O)N[C@H]1CN(CC2CCC2)C[C@@H]1C(C)C | -2.94 |
| O=C(c1cnco1)N1CCCC(Cc2cccc3ncccc23)C1 (stereo unspecified) | 2.16 |
| CCCc1noc(CN(C)C(=O)C2COc3ccccc3C2)n1 (stereo unspecified) | -7.01 |
| CCCc1nccn1-c1cccc(CN2CCCC2)c1 | -4.87 |
| CCCN1CCC(NC(=O)c2csc(C)c2-c2ccccc2)CC1 | -133 |
| Cc1nc(CN2CCO[C@H]3[C@H](OCC(=O)N(C)C)CC[C@@H]32)cs1 | 0.129 |
| CC(NC(=O)COc1ccccc1Cl)c1nnc2n1CCC2 (stereo unspecified) | -6 |
| COc1cccc(CNCCc2cccc(C(N)=O)c2)c1 | 9.83 |
| CCN1CC2(CC1=O)CN(Cc1ccccn1)CCN(C(C)=O)C2 (stereo unspecified) | -1.07 |
| Cc1ccc(S(=O)(=O)NCC(O)c2ccoc2)s1 (stereo unspecified) | -8.18 |
| COCC(=O)N1CC2(CCN(c3ccccc3)C2)C1 | 10.1 |
| Cc1c(NCCOCC(F)(F)F)cccc1C(=O)N1CCCC1 | -0.595 |
| Cc1ccc(S(=O)(=O)Nc2c(C)nn(C)c2C)cc1C | 12.9 |
| Cn1cnc2c1C(COCC1CC1)CN(Cc1ccsc1)C2 (stereo unspecified) | -5.07 |
| Cn1ncc2c1C(COCC1CC1)CN(Cc1ccncc1)C2 (stereo unspecified) | 7.22 |
| Cc1cccc2cc(CNCCCN3CCOCC3)c(=O)[nH]c12 | 0.127 |
| O=C(Cc1ccc2c(c1)OCCO2)NC1CCCC1 | -3.07 |
| CCCn1cc(-c2cc(C(=O)N(C)C)c3cccc(C)c3n2)cn1 | 5.11 |
| O=C(c1cn(-c2ccccc2)nn1)N1CCOCC(O)C1 (stereo unspecified) | 2.35 |

| Structure (SMILES) | cytotoxicity at 10 µM [%] |
| --- | --- |
| N#Cc1cccc(NC(=O)N[C@H](CO)Cc2ccc(O)cc2)c1 | 0.597 |
| CNC(=O)C(NC(C)=O)c1ccc(F)c(F)c1 (stereo unspecified) | -6.1 |
| COC(=O)c1oc(CNC(C)(C)CO)cc1C | 10.5 |
| Cc1nn(C)c(C)c1C1CCCN1C(=O)c1ccc(C(N)=O)cn1 (stereo unspecified) | -4.34 |
| CCCC(=O)NC(C)(C)Cc1ccccc1OC | 5.55 |
| O=C(NC1CC1)N1CCOC2(CCCN(c3cccc(F)c3)C2)C1 (stereo unspecified) | 4.23 |
| COCCC1COC2(CCN(C(=O)c3ccsc3)CC2)C1 (stereo unspecified) | -71.2 |
| COc1ccc(NC2(C(=O)N3CCCn4cncc4C3)CCCC2)cc1 | 10.2 |
| CC(C)NCC1(O)CCCN(CCC2CCCCC2)C1=O (stereo unspecified) | -2.53 |
| CCN(C(=O)COc1nc(C(C)(C)C)no1)C1CC1 | 3.2 |
| CNC(=O)c1cn[nH]c1C1CCN(Cc2ccccc2OC)C1 (stereo unspecified) | 7.16 |
| CCn1nc(C)c(CN(CCOC)C(=O)c2ccc(=O)[nH]n2)c1C | -2.27 |
| O=C(NC1COC2(CCN(Cc3ccccn3)CC2)C1)c1ccccn1 (stereo unspecified) | -4.74 |
| Cc1nn(C)c(C)c1CCC(=O)N1CCCC(n2cncn2)C1 (stereo unspecified) | -1.4 |
| Cc1cnc(N2CC[C@@H](N3CCOCC3)[C@@H]2Cc2ccncc2)nc1 | 4.47 |
| CC(C)C1CCCN1C(=O)c1ccc(-n2ncc(C#N)c2N)cc1 (stereo unspecified) | -1.89 |
| CC(=O)N(Cc1ncc(C)o1)C1CCN(Cc2cnc(C)s2)C1 (stereo unspecified) | 5.42 |
| Cc1nc(C(=O)N2CCCC2c2c(C)nn(C)c2Cl)ccc1C#N (stereo unspecified) | -12.8 |
| Cc1cccc(CN2CCn3cc(CNC(=O)CC4CC4)nc3C2)n1 | -73.2 |
| COCC(=O)N1C[C@@H](c2cccc(F)c2)[C@H]2[C@H]1CCCCCN2C(C)=O | 4.22 |
| Cc1cc(CN2CCC(CNC(=O)c3ccc(C#N)cc3)C2)[nH]n1 (stereo unspecified) | -138 |
| CN1CCNC(=O)C12CCN(Cc1ccco1)CC2 | -81.3 |
| COC(=O)N1CCC(Nc2ccc(C#N)c(Cl)c2)C1 (stereo unspecified) | -8.21 |

| Structure (SMILES) | cytotoxicity at 10 µM [%] |
| --- | --- |
| Cc1ccc(CN2CCCC23Cc2ccccc2CNC3=O)cc1 (stereo unspecified) | 8.82 |
| Cc1cccc2cc(C(=O)N3CCSCC3)n(C)c12 | 6.25 |
| COc1cccc(CC2CN(C3CCCCC3)CCO2)c1 (stereo unspecified) | -11.9 |
| CCc1noc(C)c1C(=O)N1CCCN(Cc2cscn2)CC1 | -0.448 |
| CCCOc1ccc(Cl)cc1CNc1ncnc2oc(C)nc12 | 9.98 |
| O=C(Nc1cccnc1N1CCSCC1)c1ccc2c(c1)OCO2 | -6.14 |
| c1csc(CNCC2COCc3c(-c4ccsc4)nnn3C2)n1 (stereo unspecified) | -113 |
| Clc1ccc2cccnc2c1CN1CCCC1Cn1cncn1 (stereo unspecified) | 3.91 |
| c1ncn(CC2CN(Cc3nc(C4CC4)no3)CCO2)n1 (stereo unspecified) | -8.45 |
| Cc1n[nH]c(C)c1CCNC(=O)Nc1ccc2c(c1)COC2 | -20.4 |
| c1cnc(-c2nc(CN3CCCC(N4CCCC4)C3)cs2)nc1 (stereo unspecified) | -12 |
| COc1ncccc1CN1CC[C@H]2O[C@@H](c3nnc(C)o3)CC[C@H]21 | 9.6 |
| CS(=O)(=O)NCCC1CN(Cc2ccccc2F)CCO1 (stereo unspecified) | -7.31 |
| COc1ccc(-c2nnc(C(C)N3CCOCC3)o2)cc1 (stereo unspecified) | -10.4 |
| O=C(CCc1nc2cccnc2[nH]1)NCc1ccncc1 | 3.72 |
| Cc1cnc(CNC(=O)c2cc3c(s2)CCN3S(C)(=O)=O)cn1 | 2.22 |
| Cc1cccc(-c2c[nH]c(C3CCCN3C(=O)c3cc(C)n[nH]3)n2)c1 (stereo unspecified) | 4 |
| c1cnc(N2C[C@H]3CCC[C@@H](CN4CCCC4)[C@H]3C2)nc1 | -4.22 |
| N#Cc1c(CN2CCCCC2Cn2cncn2)cn2ccccc12 (stereo unspecified) | 3.06 |
| O=C(O)C(c1ccc2c(c1)OCCO2)N1CCC(N2CCSCC2)CC1 (stereo unspecified) | -1.1 |
| CCN(CC)c1ncccc1CNC(=O)c1cc2nc(C)cc(C)n2n1 | 6.43 |
| O=C(NCC1(O)CCC1)c1c(O)cc(Cl)cc1Cl | 0.924 |
| Cc1cnn(CC2CCCN2C(=O)c2cccc(-n3ccc(C)n3)c2)c1 (stereo unspecified) | -19.2 |

| Structure (SMILES) | cytotoxicity at 10 µM [%] |
| --- | --- |
| Cc1cc(C(=O)N2CCn3cc(CN4CCCCC4)nc3C2)no1 | -77.3 |
| CCCS(=O)(=O)N1CCCC(c2cccc(C(=O)O)c2)C1 (stereo unspecified) | 6.09 |
| CSCC(C)(O)CNS(=O)(=O)c1cccc(Cl)c1 (stereo unspecified) | -0.396 |
| OCCN1CCN(Cc2cc(Cl)cc3cccnc23)CC1 | -8.12 |
| CCc1ncc(C(=O)N(CC)CCOC)cn1 | 2.24 |
| Cc1nc(CNCc2cccc(OC34CCCN(CC3)C4)c2)n[nH]1 (stereo unspecified) | -3.69 |
| CCCNC(=O)c1cc2c([nH]c1=O)CC(c1cccs1)CC2=O (stereo unspecified) | 50.9 |
| CCc1nc(-c2ccc(C(=O)N3CCC4(CC3)OCCO4)cc2)no1 | 4.32 |
| O=C(NCC1CC1)C1CN(C(=O)c2ccnnc2)CC12CCOCC2 (stereo unspecified) | 8.21 |
| CC/C=C(/C)C(=O)NS(=O)(=O)c1ccc(C#N)c(C(F)(F)F)c1 | 2.99 |
| COCc1noc(Cn2c(C)cc(C(F)(F)F)cc2=O)n1 | 2.65 |
| Cc1cc(NC(=O)C2CCN(c3nnc(C)c(C)c3C#N)CC2)no1 | -4.11 |
| COc1ccncc1NC(=O)C1(c2ccc(F)cc2)CCC1 | 1.52 |
| Cc1nc(N2CCCC2)nc2c1CCN(C(=O)CN(C)C)CC2 | -5.73 |
| OCCN1CCC(CNCc2cn(-c3ccccc3)nn2)CC1 | 0.03 |
| CCN1N=C(C(=O)N2CCCC(c3nc(C)c(C)s3)C2)CCC1=O (stereo unspecified) | 1.84 |
| CCOCCNC(=O)C1CCC(=O)N(CCc2ccc(Cl)cc2)C1 (stereo unspecified) | 8.61 |
| CC(C)N1CCC(C(=O)N2CCN(c3cccc(C(=O)O)c3)CC2)CC1 | 6.4 |
| CNC(=O)CCCNc1cc(C)nc2cc(C)nn12 | -5.97 |
| CCCc1cnc(C)nc1N1CCC(Cn2cc(CN(C)C)nn2)CC1 | -4.4 |
| CN1Cc2ccccc2N(CC(O)C(F)(F)F)CCC1=O (stereo unspecified) | 0.905 |
| Cc1ncc(CNC(C)(C)CO)c2cc(C(=O)c3ccc(Br)cc3)oc12 | 12.7 |
| CC(O)CN1CCN(C(=O)CCOc2ccccc2F)CC1 (stereo unspecified) | 3.66 |

| Structure (SMILES) | cytotoxicity at 10 µM [%] |
| --- | --- |
| CC(C)NC(=O)[C@H]1C[C@@H]2[C@@H](C1)OCCN2Cc1cccs1 | 10.3 |
| Cc1csc(CN2CCC[C@]3(C[C@@H](OCC4CC4)CO3)C2)n1 | -134 |
| COC(C)C(=O)NS(=O)(=O)c1ccc(F)c(C(F)(F)F)c1 (stereo unspecified) | -4.04 |
| O=C(Cc1ccc(F)cc1)NCCc1ccoc1 | -10.5 |
| c1ccc(OCCN2CCC(n3cncn3)CC2)cc1 | -20.7 |
| O=C(c1cnc2ccc(F)cc2c1NCc1ccco1)N1CCCC1 | -54.5 |
| COC(=O)CC(NC(=O)c1cccc(CS(C)(=O)=O)c1)c1cccs1 (stereo unspecified) | -44.8 |
| Cc1cc(C(=O)N[C@H](C)c2onc(-c3cccnc3)c2C(=O)O)c(C)o1 | 1.47 |
| Cc1cccc(CN2C[C@@H]3CN(C(=O)c4ccsc4)C[C@@H]3C2=O)n1 | 5.86 |
| Cc1ccc(-n2cnnn2)cc1NCC(=O)Nc1cc(F)ccc1F | 6.23 |
| CC(C)(C)OC(=O)N1CCCCC(NC(=O)CCc2cccnc2)C1 (stereo unspecified) | 17.5 |
| CC(=O)N[C@@H]1CN(Cc2oc3ccccc3c2C)C[C@H]1c1ccc(C)o1 | -12.3 |
| Cc1nc(CNC(=O)CCCc2cccs2)no1 | -46.8 |
| CCN(Cc1nonc1C)C(=O)c1cnccn1 | -4.04 |
| CSC(C)C(=O)N(C)CCCc1cc(-c2ccccc2)no1 (stereo unspecified) | 2.63 |
| Cc1cc(C(=O)N2C[C@H](CO)C[C@H](CN3CCOCC3)C2)nc(C)n1 | 9.91 |
| CCN1CCN(c2ccc(CNC(=O)c3cc(C)on3)cn2)CC1 | -11 |
| CCn1ccnc1C1CCN(Cc2c(F)cccc2F)CC1 | -6.82 |
| O=C(C[C@@H]1COC[C@H]2CN(C(=O)c3cccnc3)C[C@@H]12)N1CCCC1 | -118 |
